# Assays:
# [1] = target: Sodium-dependent noradrenaline transporter (Homo sapiens, UniProt P23975); test: Inhibition of norepinephrine reuptake at NET expressed in MDCK cells; type: cell-based
# Cytochrome P450 3A4 = Cytochrome P450 3A4 (Homo sapiens, UniProt P08684); test: Inhibition of CYP3A4 in human liver microsomes by LC-MS/MS analysis; type: ADME, Microsome
# In short: (§1)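 Human liver microsomes incubated with isoform-specific substrates and compound, typically 0.1–25 μM. Metabolite formation read by LC-MS/MS, […]. IC50 calculated from the decrease in metabolite formation relative to vehicle control.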
# [2] = target: Sodium-dependent dopamine transporter (Homo sapiens, UniProt Q01959); test: Inhibition of dopamine reuptake at DAT expressed in CHO-K1 cells; type: cell-based
# Chain of Sodium-dependent dopamine transporter (Q01959 whole entry): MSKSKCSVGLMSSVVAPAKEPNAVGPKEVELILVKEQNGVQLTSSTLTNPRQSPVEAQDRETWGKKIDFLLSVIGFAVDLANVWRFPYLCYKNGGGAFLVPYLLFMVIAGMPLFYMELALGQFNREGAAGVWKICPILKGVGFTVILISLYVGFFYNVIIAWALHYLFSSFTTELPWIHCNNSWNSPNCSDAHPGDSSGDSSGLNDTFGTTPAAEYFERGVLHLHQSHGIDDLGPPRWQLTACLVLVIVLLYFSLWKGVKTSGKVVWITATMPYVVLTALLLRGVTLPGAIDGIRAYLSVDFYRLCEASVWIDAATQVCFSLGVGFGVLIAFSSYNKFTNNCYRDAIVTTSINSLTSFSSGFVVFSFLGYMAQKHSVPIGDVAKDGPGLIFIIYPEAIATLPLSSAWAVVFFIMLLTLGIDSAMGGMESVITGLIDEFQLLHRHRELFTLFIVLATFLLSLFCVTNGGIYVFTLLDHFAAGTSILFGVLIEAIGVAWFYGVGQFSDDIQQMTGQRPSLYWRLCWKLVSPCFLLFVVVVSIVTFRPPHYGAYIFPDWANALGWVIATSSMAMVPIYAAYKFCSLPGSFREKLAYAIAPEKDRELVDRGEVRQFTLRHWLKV
# Cytochrome P450 2D6 = Cytochrome P450 2D6 (Homo sapiens, UniProt P10635); test: Inhibition of CYP2D6 in human liver microsomes by LC-MS/MS analysis; type: ADME, Microsome; in short: as §1
# Chain of Cytochrome P450 2D6 (P10635 whole entry): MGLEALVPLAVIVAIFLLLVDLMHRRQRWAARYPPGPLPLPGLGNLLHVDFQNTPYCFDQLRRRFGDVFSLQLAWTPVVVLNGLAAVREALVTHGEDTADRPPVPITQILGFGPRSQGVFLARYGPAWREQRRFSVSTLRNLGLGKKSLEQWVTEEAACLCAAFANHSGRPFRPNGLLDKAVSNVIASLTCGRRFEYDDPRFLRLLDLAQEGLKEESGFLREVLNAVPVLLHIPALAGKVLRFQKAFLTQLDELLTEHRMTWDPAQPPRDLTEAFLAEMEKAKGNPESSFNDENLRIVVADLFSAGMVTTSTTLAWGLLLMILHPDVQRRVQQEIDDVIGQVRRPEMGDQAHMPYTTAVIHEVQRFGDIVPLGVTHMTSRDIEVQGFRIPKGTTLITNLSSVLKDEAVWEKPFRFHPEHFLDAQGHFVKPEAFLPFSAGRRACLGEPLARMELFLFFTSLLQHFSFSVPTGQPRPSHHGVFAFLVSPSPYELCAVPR
# [3] = target: Sodium-dependent serotonin transporter (Homo sapiens, UniProt P31645); test: Inhibition of serotonin reuptake at SERT expressed in HEK293 cells; type: cell-based
# Chain of Sodium-dependent serotonin transporter (P31645 whole entry): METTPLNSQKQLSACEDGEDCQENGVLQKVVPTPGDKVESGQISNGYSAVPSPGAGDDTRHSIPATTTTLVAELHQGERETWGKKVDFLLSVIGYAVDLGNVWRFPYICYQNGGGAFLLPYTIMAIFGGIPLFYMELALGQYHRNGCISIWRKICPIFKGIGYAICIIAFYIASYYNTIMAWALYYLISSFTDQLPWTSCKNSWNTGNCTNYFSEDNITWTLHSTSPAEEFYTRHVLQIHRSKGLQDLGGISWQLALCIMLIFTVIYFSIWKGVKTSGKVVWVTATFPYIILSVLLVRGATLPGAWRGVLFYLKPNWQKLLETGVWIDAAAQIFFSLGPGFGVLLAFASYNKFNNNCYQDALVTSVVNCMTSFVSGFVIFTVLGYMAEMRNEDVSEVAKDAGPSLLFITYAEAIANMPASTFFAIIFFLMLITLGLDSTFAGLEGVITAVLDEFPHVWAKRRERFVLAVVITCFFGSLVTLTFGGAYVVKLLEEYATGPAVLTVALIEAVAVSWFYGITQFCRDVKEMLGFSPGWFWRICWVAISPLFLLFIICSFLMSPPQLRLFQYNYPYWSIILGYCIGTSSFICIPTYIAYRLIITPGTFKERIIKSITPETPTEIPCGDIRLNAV
# Cytochrome P450 2C19 = Cytochrome P450 2C19 (Homo sapiens, UniProt P33261); test: Inhibition of CYP2C19 in human liver microsomes by LC-MS/MS analysis; type: ADME, Microsome; in short: as §1
# Chain of Cytochrome P450 2C19 (P33261 whole entry): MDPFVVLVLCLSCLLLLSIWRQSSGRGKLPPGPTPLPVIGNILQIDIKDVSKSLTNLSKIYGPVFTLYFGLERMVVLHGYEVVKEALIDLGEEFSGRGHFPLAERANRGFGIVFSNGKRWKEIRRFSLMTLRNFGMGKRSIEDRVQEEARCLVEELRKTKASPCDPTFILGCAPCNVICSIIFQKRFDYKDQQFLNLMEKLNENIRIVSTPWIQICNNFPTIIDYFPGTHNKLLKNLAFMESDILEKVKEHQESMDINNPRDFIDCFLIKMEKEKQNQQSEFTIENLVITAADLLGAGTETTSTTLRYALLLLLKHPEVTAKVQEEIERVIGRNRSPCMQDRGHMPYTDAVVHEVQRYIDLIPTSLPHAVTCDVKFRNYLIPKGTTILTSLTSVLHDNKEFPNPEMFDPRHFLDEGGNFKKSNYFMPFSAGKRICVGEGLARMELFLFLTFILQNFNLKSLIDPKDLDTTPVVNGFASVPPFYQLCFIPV
# [4] = Half life in human liver microsomes at 3 uM by LC-MS/MS analysis; type: ADME, Microsome
# In short: (§2)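 Human or mouse liver microsomes (0.5 mg/mL) incubated with 3 μM compound at 37 °C. Reaction started with NADPH and stopped with methanol containing internal standard. Loss of compound followed over 45 min by LC-MS/MS. Peak area ratio to internal standard plotted against time and the slope of the line taken.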
# Cytochrome P450 2C9 = Cytochrome P450 2C9 (Homo sapiens, UniProt P11712); test: Inhibition of CYP2C9 in human liver microsomes by LC-MS/MS analysis; type: ADME, Microsome; in short: as §1
# Chain of Cytochrome P450 2C9 (P11712 whole entry): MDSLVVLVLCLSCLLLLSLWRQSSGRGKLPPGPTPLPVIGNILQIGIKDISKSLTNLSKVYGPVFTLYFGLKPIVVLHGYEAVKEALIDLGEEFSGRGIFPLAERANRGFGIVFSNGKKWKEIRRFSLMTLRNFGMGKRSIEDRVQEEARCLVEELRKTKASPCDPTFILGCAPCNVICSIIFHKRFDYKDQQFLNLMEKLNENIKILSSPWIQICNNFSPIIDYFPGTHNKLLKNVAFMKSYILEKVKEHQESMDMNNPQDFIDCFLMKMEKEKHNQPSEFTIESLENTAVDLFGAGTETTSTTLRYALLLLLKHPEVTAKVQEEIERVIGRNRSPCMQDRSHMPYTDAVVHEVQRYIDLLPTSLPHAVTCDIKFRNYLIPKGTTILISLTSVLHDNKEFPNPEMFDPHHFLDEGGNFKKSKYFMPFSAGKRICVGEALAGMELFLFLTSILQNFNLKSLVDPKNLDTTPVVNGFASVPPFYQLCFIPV
# CYP1A = target: T1, CYP1A (Homo sapiens, UniProt P04798+P05177); test: Inhibition of CYP1A in human liver microsomes by LC-MS/MS analysis; type: ADME, Microsome; in short: as §1
# T1 sequence (P04798 whole entry): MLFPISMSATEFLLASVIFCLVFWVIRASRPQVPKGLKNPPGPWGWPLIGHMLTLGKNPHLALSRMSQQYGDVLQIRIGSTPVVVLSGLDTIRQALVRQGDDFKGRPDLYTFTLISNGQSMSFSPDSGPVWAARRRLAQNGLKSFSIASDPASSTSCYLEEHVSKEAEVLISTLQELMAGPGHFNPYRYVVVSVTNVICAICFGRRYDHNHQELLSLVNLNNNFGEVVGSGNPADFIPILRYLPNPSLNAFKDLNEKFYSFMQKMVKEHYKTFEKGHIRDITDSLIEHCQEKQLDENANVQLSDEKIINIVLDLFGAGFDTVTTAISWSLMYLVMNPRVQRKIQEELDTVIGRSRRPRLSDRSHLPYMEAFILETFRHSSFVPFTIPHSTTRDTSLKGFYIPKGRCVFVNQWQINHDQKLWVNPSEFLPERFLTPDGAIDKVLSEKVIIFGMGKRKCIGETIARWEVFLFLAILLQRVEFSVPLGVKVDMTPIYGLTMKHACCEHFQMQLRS
# T1 sequence (P05177 whole entry): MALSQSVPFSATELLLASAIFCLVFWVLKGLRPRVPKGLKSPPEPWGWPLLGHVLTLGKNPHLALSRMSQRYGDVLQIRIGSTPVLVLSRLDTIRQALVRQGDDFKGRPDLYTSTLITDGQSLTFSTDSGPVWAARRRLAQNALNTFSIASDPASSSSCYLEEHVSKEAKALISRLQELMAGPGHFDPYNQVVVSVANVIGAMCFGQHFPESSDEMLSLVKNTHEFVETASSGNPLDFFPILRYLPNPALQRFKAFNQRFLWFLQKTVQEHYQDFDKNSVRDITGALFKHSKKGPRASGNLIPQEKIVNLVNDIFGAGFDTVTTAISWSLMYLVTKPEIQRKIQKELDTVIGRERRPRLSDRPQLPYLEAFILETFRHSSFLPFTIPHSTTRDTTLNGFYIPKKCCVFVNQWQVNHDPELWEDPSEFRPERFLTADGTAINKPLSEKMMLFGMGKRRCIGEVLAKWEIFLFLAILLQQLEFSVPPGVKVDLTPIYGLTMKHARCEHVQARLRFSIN
# [5] = target: Voltage-gated inwardly rectifying potassium channel KCNH2 (Homo sapiens, UniProt Q12809); test: Inhibition of human ERG expressed in CHO cells by high throughput single cell planar patch clamp method; type: cell-based
# Chain of Voltage-gated inwardly rectifying potassium channel KCNH2 (Q12809 whole entry): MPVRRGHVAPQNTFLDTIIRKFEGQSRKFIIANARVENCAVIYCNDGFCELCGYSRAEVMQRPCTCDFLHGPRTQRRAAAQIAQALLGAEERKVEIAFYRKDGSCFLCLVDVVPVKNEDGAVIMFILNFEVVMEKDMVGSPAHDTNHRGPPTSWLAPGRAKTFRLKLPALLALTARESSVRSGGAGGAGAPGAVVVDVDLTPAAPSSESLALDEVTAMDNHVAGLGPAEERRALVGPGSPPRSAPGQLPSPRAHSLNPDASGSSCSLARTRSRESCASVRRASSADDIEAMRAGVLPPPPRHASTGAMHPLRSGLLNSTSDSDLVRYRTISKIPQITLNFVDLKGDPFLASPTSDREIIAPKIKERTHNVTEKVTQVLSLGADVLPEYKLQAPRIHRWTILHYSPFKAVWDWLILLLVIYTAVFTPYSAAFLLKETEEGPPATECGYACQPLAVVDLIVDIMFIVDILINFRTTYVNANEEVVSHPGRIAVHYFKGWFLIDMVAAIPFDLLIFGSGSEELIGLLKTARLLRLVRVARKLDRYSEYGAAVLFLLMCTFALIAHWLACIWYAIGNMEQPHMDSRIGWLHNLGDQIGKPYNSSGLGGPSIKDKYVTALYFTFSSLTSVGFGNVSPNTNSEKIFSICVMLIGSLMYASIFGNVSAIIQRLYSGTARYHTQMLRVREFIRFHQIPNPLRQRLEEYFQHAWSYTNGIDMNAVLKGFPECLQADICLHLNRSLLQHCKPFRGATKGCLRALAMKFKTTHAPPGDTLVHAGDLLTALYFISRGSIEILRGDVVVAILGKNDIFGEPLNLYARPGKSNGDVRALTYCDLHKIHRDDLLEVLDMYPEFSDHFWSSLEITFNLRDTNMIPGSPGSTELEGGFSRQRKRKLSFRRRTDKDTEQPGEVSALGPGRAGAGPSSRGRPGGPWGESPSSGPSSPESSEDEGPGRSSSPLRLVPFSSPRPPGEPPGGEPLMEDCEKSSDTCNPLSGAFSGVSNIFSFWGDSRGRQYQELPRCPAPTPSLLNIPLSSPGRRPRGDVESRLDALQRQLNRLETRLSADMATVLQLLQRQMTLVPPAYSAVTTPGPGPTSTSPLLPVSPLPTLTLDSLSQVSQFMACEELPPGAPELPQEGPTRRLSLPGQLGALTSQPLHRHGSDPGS
# [6] = Half life in mouse liver microsomes at 3 uM by LC-MS/MS analysis; type: ADME, Microsome; in short: as §2
# Brain [7] = test: Drug level in mouse brain assessed as (3aR,6aS)-3a-(3,4-dichlorophenyl)octahydrocyclopenta[c]pyrrole level at 3 mg/kg, po; type: ADME, organism-based; design: dose 3 mg/kg, route oral; conditions: in vivo
# In short: (§3)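 Male mice dosed orally at 3, 10 or 30 mg/kg in 5% transcutol/saline, 60 min before the tail suspension test. Terminal whole brain (ng/g) and plasma (ng/mL) samples taken from the test animals. Brain/plasma ratio derived from these levels.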
# Plasma [8] = test: Plasma concentration in mouse at 3 mg/kg, po; type: ADME, organism-based; design: dose 3 mg/kg, route oral; conditions: in vivo; in short: as §3
# Plasma [9] = test: Plasma concentration in mouse assessed as (3aR,6aS)-3a-(3,4-dichlorophenyl)octahydrocyclopenta[c]pyrrole level at 3 mg/kg, po; type: ADME, organism-based; design: dose 3 mg/kg, route oral; conditions: in vivo; in short: as §3
# Mus musculus [10] = test: Toxicity in mouse assessed as increase of spontaneous locomotor activity at 30 mg/kg, po measured for 5 mins; type: organism-based; design: dose 30 mg/kg, route oral; conditions: in vivo
# Mus musculus [11] = test: Antidepressant activity in mouse assessed as reduction of immobility time at 100 mg/kg, po after 60 mins by tail suspension test relative to control; type: functional; design: scale not given: the % may be the effect or the level left
# In short: (§4)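 Mouse tail suspension test, male mice (10–12 per group, blind). Single oral dose in 5% transcutol in saline, 60 min pretreatment. Immobility recorded automatically for 5 min. Compared with vehicle group. Desipramine 100 mg/kg PO used as reference. One-way ANOVA with Dunnett's post test, p < 0.05.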
# Mus musculus [12] = test: Antidepressant activity in mouse assessed as reduction of immobility time at 10 mg/kg, po after 60 mins by tail suspension test relative to control; type: functional; design: scale not given: the % may be the effect or the level left; in short: as §4
# Plasma [13] = test: Plasma concentration in mouse assessed as (3aR,6aS)-3a-(3,4-dichlorophenyl)octahydrocyclopenta[c]pyrrole level at 30 mg/kg, po; type: ADME, organism-based; design: dose 30 mg/kg, route oral; conditions: in vivo; in short: as §3
# Plasma [14] = test: Plasma concentration in mouse at 30 mg/kg, po; type: ADME, organism-based; design: dose 30 mg/kg, route oral; conditions: in vivo; in short: as §3
# [15] = Ratio of drug level in brain to plasma in po dosed mouse; type: ADME, organism-based; conditions: brain and plasma, read-out: BPR; in short: as §3
# Brain [16] = test: Drug level in mouse brain assessed as (3aR,6aS)-3a-(3,4-dichlorophenyl)octahydrocyclopenta[c]pyrrole level at 10 mg/kg, po; type: ADME, organism-based; design: dose 10 mg/kg, route oral; conditions: in vivo; in short: as §3
# Brain [17] = test: Drug level in mouse brain at 3 mg/kg, po; type: ADME, organism-based; design: dose 3 mg/kg, route oral; conditions: in vivo; in short: as §3
# Brain [18] = test: Drug level in mouse brain at 30 mg/kg, po; type: ADME, organism-based; design: dose 30 mg/kg, route oral; conditions: in vivo; in short: as §3
# Mus musculus [19] = test: Antidepressant activity in mouse assessed as reduction of immobility time at 30 mg/kg, po after 60 mins by tail suspension test relative to control; type: functional; design: scale not given: the % may be the effect or the level left; in short: as §4
# Plasma [20] = test: Plasma concentration in mouse at 10 mg/kg, po; type: ADME, organism-based; design: dose 10 mg/kg, route oral; conditions: in vivo; in short: as §3
# Mus musculus [21] = test: Antidepressant activity in po dosed mouse assessed as reduction of immobility time after 60 mins by tail suspension test; type: functional, organism-based; in short: as §4
# Plasma [22] = test: Plasma concentration in mouse assessed as (3aR,6aS)-3a-(3,4-dichlorophenyl)octahydrocyclopenta[c]pyrrole level at 10 mg/kg, po; type: ADME, organism-based; design: dose 10 mg/kg, route oral; conditions: in vivo; in short: as §3
# Brain [23] = test: Drug level in mouse brain assessed as (3aR,6aS)-3a-(3,4-dichlorophenyl)octahydrocyclopenta[c]pyrrole level at 30 mg/kg, po; type: ADME, organism-based; design: dose 30 mg/kg, route oral; conditions: in vivo; in short: as §3
# Brain [24] = test: Drug level in mouse brain at 10 mg/kg, po; type: ADME, organism-based; design: dose 10 mg/kg, route oral; conditions: in vivo; in short: as §3
# Chain of Sodium-dependent noradrenaline transporter (P23975 whole entry): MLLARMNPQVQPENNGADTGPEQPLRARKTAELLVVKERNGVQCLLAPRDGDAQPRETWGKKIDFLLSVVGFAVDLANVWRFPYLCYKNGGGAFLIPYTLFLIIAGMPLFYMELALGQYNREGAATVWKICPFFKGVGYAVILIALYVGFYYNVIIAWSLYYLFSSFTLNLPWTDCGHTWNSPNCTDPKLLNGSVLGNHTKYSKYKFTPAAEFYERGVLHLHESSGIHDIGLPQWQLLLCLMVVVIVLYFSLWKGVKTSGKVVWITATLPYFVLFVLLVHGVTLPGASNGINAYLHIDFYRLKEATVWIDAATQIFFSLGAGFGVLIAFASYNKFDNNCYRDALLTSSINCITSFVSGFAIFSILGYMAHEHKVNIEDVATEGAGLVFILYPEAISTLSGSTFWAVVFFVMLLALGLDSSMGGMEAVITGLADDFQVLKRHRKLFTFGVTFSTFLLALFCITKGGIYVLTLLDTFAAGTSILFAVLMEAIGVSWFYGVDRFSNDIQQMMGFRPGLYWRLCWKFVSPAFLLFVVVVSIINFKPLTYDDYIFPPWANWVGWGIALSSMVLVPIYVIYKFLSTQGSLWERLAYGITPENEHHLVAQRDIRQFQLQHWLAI
# Chain of Cytochrome P450 3A4 (P08684 whole entry, canonical isoform): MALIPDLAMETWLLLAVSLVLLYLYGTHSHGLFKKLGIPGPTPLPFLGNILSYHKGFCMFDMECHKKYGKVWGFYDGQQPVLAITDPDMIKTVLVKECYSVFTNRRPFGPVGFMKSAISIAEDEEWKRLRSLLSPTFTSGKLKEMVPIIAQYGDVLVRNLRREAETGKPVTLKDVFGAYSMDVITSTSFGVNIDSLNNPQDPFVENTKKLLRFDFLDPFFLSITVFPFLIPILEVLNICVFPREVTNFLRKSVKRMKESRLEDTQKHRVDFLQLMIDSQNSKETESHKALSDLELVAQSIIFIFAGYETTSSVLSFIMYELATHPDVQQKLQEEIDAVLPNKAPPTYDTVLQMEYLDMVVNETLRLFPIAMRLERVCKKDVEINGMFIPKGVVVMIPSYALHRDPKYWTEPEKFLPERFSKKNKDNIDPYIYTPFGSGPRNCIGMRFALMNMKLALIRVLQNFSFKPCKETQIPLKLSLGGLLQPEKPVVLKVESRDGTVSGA
compound,measurement,setting,value
Clc1ccc([C@]23CCCC[C@H]2CNC3)cc1Cl,IC50,[1],0.178 µM
same,IC50,Cytochrome P450 3A4,8.39 µM
same,IC50,[2],0.457 µM
same,IC50,Cytochrome P450 2D6,2.65 µM
same,IC50,[3],0.0977 µM
same,IC50,Cytochrome P450 2C19,> 25 µM
same,half-life at 3 µM,[4],> 300 min
same,IC50,Cytochrome P450 2C9,> 25 µM
same,IC50,CYP1A,7.96 µM
same,IC50,[5],6.48 µM
same,half-life at 3 µM,[6],> 300 min
"CCN1C[C@@H]2CCCC[C@]2(c2ccc(Cl)c(Cl)c2)C1 (single isomer, unassigned)",IC50,[1],0.038 µM
same,IC50,Cytochrome P450 3A4,> 5 µM
same,IC50,[2],0.01 µM
same,IC50,Cytochrome P450 2D6,2.92 µM
same,IC50,[3],0.0692 µM
same,IC50,Cytochrome P450 2C19,> 25 µM
same,half-life at 3 µM,[4],55 min
same,IC50,Cytochrome P450 2C9,> 5 µM
same,IC50,CYP1A,4.23 µM
same,IC50,[5],4.33 µM
same,half-life at 3 µM,[6],33 min
"CN1C[C@H]2CCCC[C@@]2(c2ccc(Cl)c(Cl)c2)C1 (single isomer, unassigned)",IC50,[1],0.0562 µM
same,IC50,Cytochrome P450 3A4,6.5 µM
same,IC50,[2],0.055 µM
same,Drug uptake,Brain [7],440 ng/g
same,Cp,Plasma [8],14 ng/mL
same,Cp,Plasma [9],114 ng/mL
same,IC50,Cytochrome P450 2D6,1.1 µM
same,Activity,Mus musculus [10],Non-toxic
same,Activity,Mus musculus [11],28%
same,IC50,[3],0.00977 µM
same,IC50,Cytochrome P450 2C19,11.9 µM
same,Activity,Mus musculus [12],13%
same,half-life at 3 µM,[4],125 min
same,Cp,Plasma [13],1228 ng/mL
same,Cp,Plasma [14],181 ng/mL
same,Kp,[15],5
same,Drug uptake,Brain [16],1878 ng/g
same,Drug uptake,Brain [17],294 ng/g
same,IC50,Cytochrome P450 2C9,> 25 µM
same,IC50,CYP1A,> 25 µM
same,Drug uptake,Brain [18],4203 ng/g
same,IC50,[5],4.14 µM
same,Activity,Mus musculus [19],16%
same,half-life at 3 µM,[6],45 min
same,Cp,Plasma [20],50 ng/mL
same,Activity,Mus musculus [21],Dose-dependent effect
same,Cp,Plasma [22],417 ng/mL
same,Drug uptake,Brain [23],6193 ng/g
same,Drug uptake,Brain [24],1054 ng/g
